Results from the M2OR odorant receptor database.

molecular target: T1, OR1A1 (Homo sapiens) (UniProt Q9P1Q5); conditions: stereoisomer not certain
T1 sequence (whole entry): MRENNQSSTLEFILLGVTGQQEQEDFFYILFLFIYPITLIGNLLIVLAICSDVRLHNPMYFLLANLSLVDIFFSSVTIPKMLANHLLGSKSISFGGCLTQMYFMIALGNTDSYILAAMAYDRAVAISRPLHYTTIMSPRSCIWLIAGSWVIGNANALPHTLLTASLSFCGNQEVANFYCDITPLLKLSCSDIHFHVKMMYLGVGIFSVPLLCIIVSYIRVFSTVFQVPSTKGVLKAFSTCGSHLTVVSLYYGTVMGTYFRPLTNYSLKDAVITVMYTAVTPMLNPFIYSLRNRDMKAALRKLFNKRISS
Method in brief: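 Assay methods differ from source to source, frequently being transient luciferase assays in mammalian cell lines. For each receptor–molecule pair, the label responsive (active) applies when the original authors judged the measured signal statistically different from baseline, and non-responsive (inactive) applies otherwise.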

Row | Structure (SMILES) | odorant receptor agonist call
1 | COc1nccnc1C(C)C | inactive
2 | CC(=O)OCC=Cc1ccccc1 | inactive
3 | Cc1cccc(O)c1 | inactive
4 | CC(C)C12CCC(C)(CC1)O2 | inactive
5 | CCC=CCCOC(C)=O | inactive
6 | C=C(C)c1ccc(C)cc1 | inactive
7 | CCc1cnccn1 | inactive
8 | CCC(=O)O | inactive
9 | CCCCCCCC1CCCC(=O)O1 (configuration not stated) | inactive
10 | CCCCCC1CCC(=O)O1 (configuration not stated) | active
11 | CCCCCC(=O)CC(C)=O | active
12 | CCCCCCCO | active
13 | CC(C)CCO | inactive
14 | CCCCCCC=CC=O | inactive
15 | O=C(O)CCc1ccccc1 | inactive
16 | CCCCCC1CCCC(=O)O1 (configuration not stated) | inactive
17 | CCc1nccnc1CC | inactive
18 | COc1nccnc1CC(C)C | inactive
19 | CCC(S)C(C)=O (configuration not stated) | inactive

Row | Structure (SMILES) | odorant receptor agonist call
20 | CCCC(C)C=O (configuration not stated) | inactive
21 | CC(=O)OCCc1ccccc1 | active
22 | CCOC(=O)c1ccccc1 | inactive
23 | CCCCCC(=O)CC | active
24 | CCCCC=CC=O | inactive
25 | C=C(C)C1CCC(C)C(=O)C1 (configuration not stated) | active
26 | CCC(=O)C(C)=O | inactive
27 | CCC(C)C(=O)OC (configuration not stated) | inactive
28 | CCOC(=O)CCSC | inactive
29 | OCCc1ccccc1 | inactive
30 | CCCC(=O)C(C)=O | inactive
31 | O=C1Cc2ccccc2O1 | inactive
32 | CC(=O)OCc1ccccc1 | active
33 | CCCCC1OC(=O)CC1C (configuration not stated) | inactive
34 | COc1ccc(C)cc1O | inactive
35 | Cc1ccc(O)cc1 | inactive
36 | CCCCCCCCC(=O)O | inactive
37 | CC(=O)O | inactive
